Results reported in ChEMBL document CHEMBL1136404, “Synthesis and biological evaluation of new UDP-GalNAc analogues for the study of polypeptide-alpha-GalNAc-transferases” (Bioorg Med Chem Lett, 2003).

Legend:
[1] = Inhibitory activity against GalNAc transferase 1 at a concentration of 1000 uM
Outline: (§1)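 Bovine ppGalNAc-T1 (EC 2.4.1.41), secreted 6His-tagged protein from baculovirus-infected insect cells, Ni-NTA purified (0.5 U/mg). Stopped with ice-cold water; glycopeptide recovered on C18 cartridge, eluted with methanol, scintillation counted. Inhibition reported as relative %.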

[2] = Inhibitory activity against GalNAc transferase 1 at a concentration of 200 uM; outline: as §1
[3] = Inhibitory activity against GalNAc transferase 1 at a concentration of 20 uM; outline: as §1

inhibition [1]	inhibition [2]	inhibition [3]	SMILES
76%	17%	0%	COCC1OC(OP(=O)(O)OP(=O)(O)OC[C@H]2OC(n3ccc(=O)[nH]c3=O)[C@H](O)[C@@H]2O)C(NC(C)=O)C(O)C1O (some centres not stated)
74%	30%	0%	COC1C(O)C(CO)OC(OP(=O)(O)OP(=O)(O)OC[C@H]2OC(n3ccc(=O)[nH]c3=O)[C@H](O)[C@@H]2O)C1NC(C)=O (some centres not stated)
72%	7%	0%	COC1C(CO)OC(OP(=O)(O)OP(=O)(O)OC[C@H]2OC(n3ccc(=O)[nH]c3=O)[C@H](O)[C@@H]2O)C(NC(C)=O)C1O (some centres not stated)
79%	39%	0%	CC(=O)N[C@@H]1[C@H](OP(=O)(O)OP(=O)(O)OC[C@H]2O[C@@H](n3ccc(=O)[nH]c3=O)[C@H](O)[C@@H]2O)O[C@@H](CO)[C@H](O)[C@H]1O
